Activity calls are given as the source filed them.
How the values were obtained:
Mus musculus [1] = experiment: Antiinflammatory activity in C57BL/6 mouse assessed as inhibition of zymosan-induced IL-1beta production in cell-free supernatant of knee joint synovial washes at 7 mg/kg, po administered 1 hr prior to zymosan challenge measured at 6 to 24 hrs by sandwich ELISA method; assay type: functional, organism-based
Procedure, shortened: (§1)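 Male C57BL/6 mice (18−22 g), fasted overnight, dosed orally (in filtered water, 200 μL) or i.p. 1 h before i.a. zymosan (500 μg in 25 μL saline) into left knee; contralateral knee got vehicle. Synovial cavity washed twice with 150 μL PBS/10 mM EDTA at 6 and 24 h; washes spun 400g 10 min, 4 °C. Cytokines measured by sandwich ELISA, LTB4/PGE2 by EIA (pg/mL); six mice/group, two experiments.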

J774.A1 [2] = experiment: Antiinflammatory activity in mouse J774A.1 cells assessed as inhibition of zymosan and IFNgamma-induced cytoplasmic calcium flux at 1 uM preincubated for 1 hr followed by zymosan and IFNgamma addition measured over 10 mins by FLIPR assay; assay type: functional, cell-based
Procedure, shortened: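 J774A.1 macrophages preincubated 1 h with HBSS or compound (1 μM), then stimulated with zymosan plus IFN-γ. Intracellular calcium followed over 600 s with a FLIPR Calcium Plus kit; mean signal from 360−600 s after stimulus used for analysis; quadruplicate wells.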

Mus musculus [3] = experiment: Antiinflammatory activity in C57BL/6 mouse assessed as inhibition of zymosan-induced mononuclear cells recruitment in synovial cavity at 0.7 to 70 mg/kg, po administered 1 hr prior to zymosan challenge measured after 6 to 24 hrs by Grunwald-Giemsa-stained cytospin smear; assay type: functional, organism-based
J774.A1 [4] = experiment: Antiinflammatory activity in mouse J774A.1 cells assessed as inhibition of zymosan and IFNgamma-induced IL6 production in cell-free supernatant at 0.1 to 10 uM preincubated for 1 hr followed by zymosan and IFNgamma addition measured after 24 hrs by sandwich ELISA; assay type: functional, cell-based
Procedure, shortened: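 J774A.1 macrophages (1 × 10^5/well, RPMI/10% FBS) adhered 24 h, preincubated 1 h with compound (0.1−10 μM) or dexamethasone (1 μM), then stimulated with zymosan (10 μg per 10^5 cells) and/or IFN-γ (25 U/mL) for 24 h. Supernatant IL-6 by sandwich ELISA; nitrite by Griess reaction at 540 nm. Quadruplicate wells, two experiments.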

Neutrophil [5] = experiment: Antiinflammatory activity in C57BL/6 mouse neutrophils assessed as inhibition of neutrophil adhesion to TNFalpha-primed mouse tEnd.1 cells at 0.1 uM preincubated for 1 hr with neutrophils followed by tEND.1 cells addition measured after 1 hr by Giemsa staining-based light microscopic method; assay type: functional, cell-based
Procedure, shortened: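 tEnd.1 endothelioma cells (10^4/well, 24 h) primed with mouse TNF-α (10 ng/mL) for 4 h. Bone marrow neutrophils preincubated 1 h with compound (0.1 μM) or fucoidan (25 μg/mL), then added at 50 per tEnd.1 cell for 1 h at 37 °C with shaking. After washing and Giemsa staining, adhesion index = fraction of tEnd.1 with bound neutrophils × neutrophils per tEnd.1 × 100.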

Mus musculus [6] = experiment: Antiinflammatory activity in C57BL/6 mouse assessed as inhibition of zymosan-induced mononuclear cells migration in articular cavity at 7 mg/kg, po administered 1 hr prior to zymosan challenge measured at 6 to 24 hrs; assay type: functional, organism-based
Procedure, shortened: (§2)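 Male C57BL/6 mice, fasted overnight, dosed orally (vehicle saline/water, 200 μL) or i.p. 1 h before zymosan (500 μg in 25 μL saline, i.a., left knee). Knee swelling measured as change in transverse diameter from basal by digital caliper (mm). Synovial washes (PBS/EDTA) counted on a particle counter; differentials from May-Grünwald-Giemsa cytospins, cells ×10^5/cavity. Sampled at 6 and/or 24 h; seven mice/group.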

Neutrophil [7] = experiment: Antiinflammatory activity in C57BL/6 mouse neutrophils assessed as inhibition of CXCL1/KC-induced neutrophil chemotaxis at 0.1 to 1 uM preincubated for 1 hr followed by CXCL1/KC-induction measured after 1 hr by Wright-Giemsa staining-based light microscopic method; assay type: functional, cell-based
Procedure, shortened: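 Bone marrow neutrophils from C57BL/6 femurs, purified on a 65%/72% Percoll gradient (~85−90% purity). 10^5 cells preincubated 1 h with compound or medium, then placed in a 48-well Boyden chamber over CXCL-1/KC (250 nM) across a 5 μm polycarbonate filter, 60 min at 37 °C, 5% CO2. Filter Wright-Giemsa stained; migrated cells counted in 15 fields; quadruplicate wells.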

Mus musculus [8] = experiment: Antiinflammatory activity in C57BL/6 mouse assessed as inhibition of zymosan-induced total leukocyte accumulation in articular cavity at 7 mg/kg, po administered 1 hr prior to zymosan challenge measured at 24 hrs; assay type: functional, organism-based; procedure, shortened: as §2
Mus musculus [9] = experiment: Antiinflammatory activity in C57BL/6 mouse assessed as inhibition of zymosan-induced CXCL1/KC production in cell-free supernatant of knee joint synovial washes at 7 mg/kg, po administered 1 hr prior to zymosan challenge measured at 6 to 24 hrs by sandwich ELISA method; assay type: functional, organism-based; procedure, shortened: as §1
Mus musculus [10] = experiment: Antiinflammatory activity in C57BL/6 mouse assessed as inhibition of zymosan-induced knee joint edema formation at 0.7 to 70 mg/kg, po administered 1 hr prior to zymosan challenge measured at 6 hrs; assay type: functional, organism-based; procedure, shortened: as §2
Mus musculus [11] = experiment: Antiinflammatory activity in C57BL/6 mouse assessed as inhibition of zymosan-induced LTB4 production in cell-free supernatant of knee joint synovial washes at 7 mg/kg, po administered 1 hr prior to zymosan challenge measured at 6 to 24 hrs by immunosorbent assay; assay type: functional, organism-based; procedure, shortened: as §1
Mus musculus [12] = experiment: Antiinflammatory activity in C57BL/6 mouse assessed as inhibition of zymosan-induced bleeding in synovial tissue at 7 mg/kg, po administered 1 hr prior to zymosan challenge measured at 6 to 24 hrs by hematoxylin and eosin staining-based optical microscopy; assay type: functional, organism-based
Procedure, shortened: (§3)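 Mice dosed orally or i.p. 1 h before i.a. zymosan (500 μg/cavity) or saline. Whole knees taken at 6 and 24 h from six mice, fixed in 10% formalin 48 h, decalcified in 10% EDTA/PBS 1−2 weeks, paraffin-embedded. 5 μm sections H&E-stained and examined by light microscopy. Parameter scores summed into an arthritis index; means ± SEM, two experiments.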

Mus musculus [13] = experiment: Antiinflammatory activity in C57BL/6 mouse assessed as inhibition of zymosan-induced total leukocyte accumulation in articular cavity at 7 mg/kg, po administered 1 hr prior to zymosan challenge measured at 6 hrs; assay type: functional, organism-based; procedure, shortened: as §2
Mus musculus [14] = experiment: Antiinflammatory activity in C57BL/6 mouse assessed as inhibition of zymosan-induced IL6 production in cell-free supernatant of knee joint synovial washes at 7 mg/kg, po administered 1 hr prior to zymosan challenge measured at 6 to 24 hrs by sandwich ELISA method; assay type: functional, organism-based; procedure, shortened: as §1
Mus musculus [15] = experiment: Antiinflammatory activity in C57BL/6 mouse assessed as inhibition of zymosan-induced synovial hyperplasia at 7 mg/kg, po administered 1 hr prior to zymosan challenge measured at 6 to 24 hrs by hematoxylin and eosin staining-based optical microscopy; assay type: functional, organism-based; procedure, shortened: as §3
Mus musculus [16] = experiment: Antiinflammatory activity in C57BL/6 mouse assessed as inhibition of zymosan-induced paw edema at 10 to 50 mg/kg, po administered 1 hr prior to zymosan challenge measured after 4 hrs by plethysmography; assay type: functional, organism-based
Procedure, shortened: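 C57BL/6 mice dosed orally (1−50 mg/kg) before intraplantar zymosan (100 μg/paw in 50 μL saline); contralateral paw got saline. Volume measured by plethysmography at 4 h, edema taken as right minus left paw (μL).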

Measured: inhibition

COC(=O)c1cc(O)c(O)c(O)c1 [GALLIC ACID METHYL ESTER]
active: all assays above

— ChEMBL document CHEMBL3853307, “Anti-inflammatory Effect of Methyl Gallate on Experimental Arthritis: Inhibition of Neutrophil Recruitment, Production of Inflammatory Mediators, and Activation of Macrophages” (J Nat Prod, 2016)
